pIC50: −log10 of the molar value.

Common to all, as to type: functional, cell-based
Test [1] concerns A549. In words: Cytotoxicity against human A549 cells after 48 hrs by MTT assay. The following applies: A549, 48 h. Put shortly: (§1)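 Cells grown in RPMI-1640 or DMEM with 10% FBS, 37 °C, 5% CO2. Seeded at 1 × 10^5 cells/mL; adherent lines allowed 12 h to attach, suspension cells seeded just before dosing. Compounds at various concentrations in triplicate, 48 h. MTT (100 μg per well) 4 h at 37 °C, SDS lysis, OD 595 nm; IC50 by Reed and Muench method.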

Test [2] is described as follows: Cytotoxicity against human […] cells after 48 hrs by MTT assay. Put shortly: as §1
For orientation: Tetrazolium dyes change colour on reduction, which living cells bring about.

Test [3] has as its system MCF7. Description: Cytotoxicity against human MCF7 cells after 48 hrs by MTT assay. The following applies: MCF7, 48 h. Put shortly: as §1
The subject of test [4] is HL-60. Description: Cytotoxicity against human HL60 cells after 48 hrs by MTT assay. The following applies: HL-60, 48 h. Put shortly: as §1

The pIC50 is the negative decadic logarithm of the IC50, by convention in mol/L. Read a low pIC50 as a large IC50. In the case of `CC(C)=CCC/C(C)=C/CC[C@]1(C)C=Cc2c(O)cc(C)cc2O1` [CONFLUENTIN], the negative-log IC50 (pIC50) in test [1] is 4.73; in test [2] it was 4.77; in test [3], 4.64; in test [4] it was 4.82.

On to `CC(C)=CCC/C(C)=C/CC[C@]1(C)C=Cc2c(C)cc(O)cc2O1` [ALBATRELIN C], for which the pIC50 in test [1], in test [2], in test [3] and in test [4] was under 4.40 in each case.

Take `CC(C)=CCC/C(C)=C/CC/C(C)=C/Cc1c(O)cc(C)c2c1oc1c3c(c(O)c(C)c12)O[C@](C)(CC/C=C(\C)CCC=C(C)C)C=C3` [ALBATRELIN D]: the pIC50 in test [1], in test [2], in test [3] and in test [4] was under 4.40 each time.

Take `COC(=O)c1c(O)cc(O)c(C/C=C(\C)CC/C=C(\C)CCC=C(C)C)c1C` [ALBATRELIN A]: the pIC50 in test [1], in test [2], in test [3] and in test [4] was under 4.40 in each case.

On to `CC(C)=CCC/C(C)=C/CC/C(C)=C/CC1=C(O)C(=O)C(C)=C(c2c(O)cc(O)c(C/C=C(\C)CC/C=C(\C)CCC=C(C)C)c2C)C1=O` [ALBATRELIN E], for which the pIC50 in test [1], in test [2], in test [3] and in test [4] was under 4.40 each time.

Take `COc1cc(C)c(O)c2c1C=C[C@@](C)(CC/C=C(\C)CCC=C(C)C)O2` [ALBATRELIN B]: the negative logarithm of the IC50 (pIC50) in test [1], in test [2], in test [3] and in test [4] was under 4.40 each time.

Regarding `CC(C)=CCC/C(C)=C/CC/C(C)=C/CC12C(=O)C=C(C)C(=O)C1(O)Oc1c3c(c(O)c(C)c12)O[C@](C)(CC/C=C(\C)CCC=C(C)C)C=C3` (stereo partly drawn) [ALBATRELIN F], the pIC50 in test [1], in test [2], in test [3] and in test [4] was under 4.40 each time.

Values taken from ChEMBL document CHEMBL2331437, “Meroterpenoid pigments from the basidiomycete Albatrellus ovinus” (J Nat Prod, 2013).
